Only some compounds are listed: those with a hit (about 2.9% of all), similar ones and a draw of the others.
ABHD5 PLIN5 PPI = ABHD5-PLIN5 interaction inhibitors, primary screen, cell lysate, split luciferase complementation, luminescence. Split G. princeps luciferase complementation, 4 h. 0.78% of 360,000 active. inhibition, % at 4 µM;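 active = inhibition above the mean inhibition across every tested compound plus 3 SD, cut at about 22% in these data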;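 note: 0% = DMSO only wells and the 100% control is not disclosed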
A3G deaminase = APOBEC3G DNA deaminase inhibitors, primary screen, biochemical, fluorescence, single-stranded DNA substrate, uHTS; DNA dC->dU-editing enzyme APOBEC-3G (Homo sapiens), Q9HC16; recombinant A3G, ssDNA deamination FAM/TAMRA fluorescence; inhibition, % at 20 µM; 0.28% of 330,000 active; AID 493012, 2011;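 active = inhibition of at least 40% at 20 µM, with no more than 30% in the related APOBEC3A deaminase screen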;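 note: plate controls were DMSO wells with A3G for no effect and wells lacking A3G enzyme for full effect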
HCV NS3 hel inh = inhibitors of HCV NS3 helicase, primary screen, biochemical, Cy5 molecular beacon fluorescence; Hepatitis C virus NS3 helicase; NS3 helicase DNA unwinding; inhibition, % at 10.9 µM; 0.56% of 290,000 active;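 active = inhibition above the mean of all tested compounds plus 3 SD, set per campaign, cut at about 35% in these data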;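 note: 0% = DMSO wells and 100% = thioflavine S control wells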
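System: HCV NS3 helicase fragment; control set: DMSO and thioflavine S; technique: Cy5 fluorescence at 0 and 60 min, beacon hairpin quenching; reagent: beacon DNA duplex substrate plus ATP; replicates: singlicate; schedule: 1 h reaction at 25 °C, ATP-initiated; medium: MOPS buffer pH 6.5 with MgCl2, DTT, Tween20, BSA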
PRMT1 FP inh = PRMT1 methyltransferase inhibitors, primary screen, biochemical, fluorescence polarization. Protein arginine N-methyltransferase 1 (Homo sapiens), Q99873. recombinant PRMT1, activity-based probe fluorescence polarization. inhibition, % at 2.79 µM. 1.3% of 370,000 active. AID 652257, 2013;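 active = inhibition above about 21% made by adding two undisclosed values, limit read from the data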
Target sequence (Q99873 whole entry, looked up): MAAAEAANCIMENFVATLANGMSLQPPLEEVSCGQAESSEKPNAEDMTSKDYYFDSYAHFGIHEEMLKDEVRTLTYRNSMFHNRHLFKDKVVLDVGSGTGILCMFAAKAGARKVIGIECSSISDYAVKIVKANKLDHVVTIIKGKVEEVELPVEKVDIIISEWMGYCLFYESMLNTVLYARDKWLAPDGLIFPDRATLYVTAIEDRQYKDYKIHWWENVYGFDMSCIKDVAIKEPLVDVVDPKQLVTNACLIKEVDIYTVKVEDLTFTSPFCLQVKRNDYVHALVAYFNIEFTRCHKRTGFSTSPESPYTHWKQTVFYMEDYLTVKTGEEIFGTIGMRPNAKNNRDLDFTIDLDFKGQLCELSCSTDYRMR
A3A deaminase = APOBEC3A ssDNA deaminase inhibitors, primary screen, selectivity assay for APOBEC3G inhibitor project, biochemical, FAM/TAMRA oligo cleavage fluorescence; DNA dC->dU-editing enzyme APOBEC-3A (Homo sapiens), P31941; recombinant A3A, FAM/TAMRA ssDNA deamination fluorescence; inhibition, % at 20 µM; 0.41% of 330,000 active; AID 493011, 2011;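 active = at least 40% inhibition at 20 µM here, with at most 30% in a related deaminase screen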;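 note: plate controls were A3A with DMSO for no effect and wells lacking A3A enzyme for full effect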
Target sequence (P31941 whole entry, looked up): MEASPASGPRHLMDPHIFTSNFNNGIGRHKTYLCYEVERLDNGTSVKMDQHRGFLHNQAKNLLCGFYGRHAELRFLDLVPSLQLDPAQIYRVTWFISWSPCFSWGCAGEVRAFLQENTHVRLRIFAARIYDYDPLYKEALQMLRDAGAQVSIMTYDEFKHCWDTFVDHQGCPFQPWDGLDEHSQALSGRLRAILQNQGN
core dimer inh = inhibitors of HCV core protein dimerization, primary screen, biochemical, TR-FRET, high-throughput; 0.33% of 300,000 active; inhibition, % at 5 µM; AID 1899, 2009; TR-FRET GST/Flag-core106 dimerization, 1536-well;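 active = inhibition above the mean of all tested compounds plus 3 SD, set per screening campaign, cut at about 45% in these data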
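Material: GST/Flag-tagged HCV core106 proteins. Incubation: 4 h, 22.5 °C incubation. Read-out basis: inhibition (%) from 671 over 617 nm ratio. Measured by: TR-FRET, excitation 340 nm, emission 617 and 671 nm.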
PRMT1 confirm = PRMT1 methyltransferase inhibitors, confirmation, biochemical, fluorescence polarization, triplicate. shares compounds with PRMT1 FP inh. recombinant His-PRMT1, activity-based probe fluorescence polarization. inhibition, % at 2.79 µM. 42% of 3,300 active. AID 687036, 2013;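 active = mean inhibition across replicates above the hit cutoff derived for the earlier primary screen, cut at about 22% in these data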
Numbers without * were called inactive; x = no result shown.

SMILES	ABHD5 PLIN5 PPI	A3G deaminase	HCV NS3 hel inh	PRMT1 FP inh	A3A deaminase	core dimer inh	PRMT1 confirm
CCCCOC(=O)C1[C@H]2C(=O)N(Cc3cccs3)C[C@]23C=C[C@H]1O3 (some centres undefined)	5	-6	6	0	-2	7	x
CC(C)C[C@@H](CO)N1CCN(Cc2cccc(C#N)c2)CCC1=O	1	-2	20	1	0	-2	x
CC1=CC(C)C(COC(=O)CN2CCCCC2)C(C)C1 (centres undefined)	-2	-4	-13	2	-2	-2	x
S=c1[nH]nc(Nc2cccc3ccccc23)s1	-17	15	7	55*	-4	-8	42*
CCOC(=O)c1ccc[n+]([O-])c1	-4	x	x	1	x	x	x
CCn1c(C)nc2cc(S(=O)(=O)C(F)F)ccc21	-5	16	3	0	6	-6	x
Cc1cc(C)c(NC(=O)/C=C\C(=O)O)c(Cl)c1	7	-11	-14	28*	-1	2	11
CCOc1ccc(-n2c(N)c(C(=O)N3CCN(C)CC3)sc2=S)cc1	-3	-2	3	0	-3	5	x
COc1ccccc1Cc1c(-c2ccco2)nc2ccc(Cl)cn12	27*	x	x	28*	x	x	13
O=C(CSC1=NNC(c2ccccn2)S1)Nc1ccccc1 (centres undefined)	10	6	2	66*	0	-3	46*
CCCCN(C(=O)c1cc(CC)c(C)s1)c1c(N)n(CCC)c(=O)[nH]c1=O	3	-3	x	-2	0	2	x
CCC[C@H]1CN(c2ccc(OC)cc2)C(=O)[C@@H]1CC(=O)NC	1	x	x	-4	x	x	x
O=C1/C(=C/c2ccco2)SC(=S)N1CCC(=O)N1CCCCC1CCO (centres undefined)	-1	13	9	26*	35	10	1
Cc1ccc(O)c(C(=O)c2cc(C#N)c(=O)n(-c3nccs3)c2)c1	5	-20	-3	39*	-1	28	31*
CCOC(=O)C1=C(CSc2nc(CC)c(C)cc2C#N)OC(N)=C(C#N)C1c1ccccc1 (centres undefined)	-11	-12	4	28*	-11	22	4
Cc1n[nH]c(=S)n(NC(=O)/C=C/C(=O)Nn2c(=S)[nH]nc(C)c2=O)c1=O	4	x	2	29*	x	x	30*
COc1ccc(N2CCCC2)c(NC(=O)c2ccc([N+](=O)[O-])o2)c1	-8	-6	-9	39*	-2	17	3
Cc1cccc(NC(=S)NCC23C=CC(O2)C2C(=O)N(c4ccc(Cl)cc4)C(=O)C23)c1 (centres undefined)	17	8	25	78*	-5	7	31*
CN(C)CCN(Cc1ccc(Cl)cc1)c1ccccn1	2	-6	-16	-4	1	-7	x
CCCC/C=C1/[C@@H](CC)N(Cc2ccc(OC)cc2OC)C2=N[C@@H](c3ccccc3)CC(=O)N21	x	x	x	-4	x	x	x
CC[N+]1(C)CCC(O)(c2ccc(OC)cc2)C(C(=O)c2ccc(OC)cc2)C1 (centres undefined)	7	x	x	26*	x	x	13
Cc1cc(C=O)c(C)n1-c1cccc(C(=O)O)c1	-5	3	-4	2	3	0	x
C=CCn1c(C)cc(C(=O)COC(=O)/C=C/c2c(C)nn(C3CCS(=O)(=O)C3)c2Cl)c1C (centres undefined)	-1	-4	x	-2	1	8	x
Cc1ccc(N2C(=O)CC(Sc3nc4ccccc4o3)C2=O)cc1Cl (centres undefined)	13	-4	4	50*	-4	3	37*
O=S(NC1CCCCC1)C12CC3CC(CC(C3)C1)C2 (centres undefined)	-7	-5	-3	100*	0	-4	-2
SMILES	ABHD5 PLIN5 PPI	A3G deaminase	HCV NS3 hel inh	PRMT1 FP inh	A3A deaminase	core dimer inh	PRMT1 confirm
O=[N+]([O-])c1cc(-c2ccc(C(=S)N3CCOCC3)o2)ccc1Cl	-35	4	18	44*	-3	8	18
O=C1C[C@@H]2c3c(cccc3CN1Cc1ccc(Br)cc1)C[C@@H](O)[C@H]2O	7	x	x	0	x	x	x
CCOC(=O)C(N)CSC1CC(=O)N(c2ccc(C(=O)OC)cc2)C1=O (centres undefined)	5	8	7	21	-5	10	x
Cc1cc(C)[n+](Cc2ccccc2)cc1C(N)=O	3	-8	x	-4	-3	-1	x
Cc1nc2sc(C(c3ccco3)N3CC(C)OC(C)C3)c(O)n2n1 (centres undefined)	7	-8	6	29*	-8	-2	5
Cn1nnnc1SC1CC(=O)N(c2ccccc2)C1=O (centres undefined)	8	4	6	56*	1	-3	75*
Cc1ccc(/C=C2\CCCC3=C2NC(=S)NC3c2ccc(C)cc2)cc1 (centres undefined)	-6	-2	-6	45*	0	14	35*
Nc1nc2c(ncn2[C@@H]2O[C@H](C(=O)NCC(c3ccccc3)c3ccccc3)[C@@H](O)[C@H]2O)c(=O)[nH]1	x	x	x	2	x	x	x
C=CCn1c(NCCO)nc2sc3c(c2c1=O)CCC3	1	-4	10	33*	-4	-2	1
CCC(C)c1c(O)nc(SCC(=O)c2ccccc2)[nH]c1=O (centres undefined)	-1	-1	1	52*	-2	-3	52*
NC(=O)SCC(=O)Nc1ccccc1C(=O)O	-5	-3	10	37*	0	4	81*
COc1ccc2c(c1)-c1ccccc1S(=O)(=O)N(C)C2	-1	3	x	30*	2	x	-5
Cc1ccc(C(=O)CC(=O)c2ccccc2)cc1	-5	14	31	0	-2	8	x
COc1ccc(-c2noc(CCC(=O)N3CCN(c4ccccc4F)CC3)n2)cc1	-13	4	x	4	3	x	x
Cc1[nH]c2ccccc2c1C(=O)C(=O)NCc1ccncc1	3	x	12	0	x	7	x
